The target in the test is CHO-CHOP luciferase reporter, UPR activation, luminescence. The test can be described thus: PERK-eIF2a-CHOP apoptotic UPR arm activators, SAR follow-up, CHO-CHOP cells, luminescence (AID 540312). In outline: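 System: CHO-CHOP luciferase reporter cell line. Doses: compound dose-response series, final DMSO at most 1%. Detection: luminescence of luciferase reporter using Steady-Glo reagent. Schedule: 16–18 h cell rest, then 6 h compound treatment, 37 °C. Controls: tunicamycin 10 µg/mL as maximal activation, DMSO alone as baseline. Buffer or medium: F12 medium, 10% FBS.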

Active and inactive are the calls of the source.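 Rule for the calls: active = mean EC50 of 20 µM or lower; inactive = the rest.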 Bounds are passed on as bounds.

By EC50 is commonly meant the concentration at which the effect is half-maximal. Regarding `O=C(Nc1ccc(S(=O)(=O)N2CCCC2)cc1)c1ccc([N+](=O)[O-])o1`, the EC50 was 0.742 µM.

For `O=C(Nc1ccc(S(=O)(=O)N2CCNCC2)cc1)c1ccc([N+](=O)[O-])o1`, the EC50 entry was “inactive”.

Consider `O=C(Nc1ccc(S(=O)(=O)N2CCOCC2)cc1)c1ccc([N+](=O)[O-])s1`, for which the EC50 was 13.5 µM.

Take `O=C(Nc1ccc(S(=O)(=O)N2CCOCC2)cc1)c1ccc([N+](=O)[O-])o1`: the EC50 was 2.28 µM.

As to `O=C(Nc1ccc(S(=O)(=O)N2CCOCC2)cc1)c1ccc([N+](=O)[O-])cc1`, the EC50 was > 80 µM (inactive).

Turning to `O=C(Nc1nc2ccccc2s1)c1ccncc1`, the EC50 was > 80 µM (inactive).

`O=C(Nc1ccc(S(=O)(=O)N2CCC(O)CC2)cc1)c1ccc([N+](=O)[O-])o1`: the EC50 was 2.02 µM.

With `O=C(Nc1ccc(S(=O)(=O)C2CCCCC2)cc1)c1ccc([N+](=O)[O-])o1`, the EC50 was 0.676 µM.

Turning to `O=C(Nc1ccc(C(=O)N2CCOCC2)cc1)c1ccco1`, the EC50 was > 80 µM (inactive).

Regarding `O=C(Nc1nc2c(F)cc(F)cc2s1)c1ccccc1`, the EC50 is > 80 µM (inactive).

On to `Fc1cc(F)c2nc(NCc3ccccn3)sc2c1`, for which the EC50 was > 80 µM (inactive).

For the molecule `O=C(Nc1ccc(S(=O)(=O)N2CCOCC2)cc1)c1cccs1`, the EC50 is > 80 µM (inactive).

Turning to `O=C(Nc1nc2c(F)cc(F)cc2s1)c1cccnc1`, the EC50 is > 80 µM (inactive).

With `O=C(Nc1nc2ccccc2s1)c1cccnc1`, the EC50 is > 80 µM (inactive).

In the case of `O=C(Nc1ccc(S(=O)(=O)N2CCCCC2)cc1)c1ccc([N+](=O)[O-])o1`, the EC50 was 1.75 µM.

As for `CC1CCN(S(=O)(=O)c2ccc(NC(=O)c3ccc([N+](=O)[O-])o3)cc2)CC1`, the EC50 is 0.541 µM.

Turning to `O=C(Nc1nc2c(F)cc(F)cc2s1)c1ccncc1`, the EC50 was > 80 µM (inactive).

Consider `CC1(C)CCN(S(=O)(=O)c2ccc(NC(=O)c3ccc([N+](=O)[O-])o3)cc2)CC1`, for which the EC50 was 0.494 µM.

For `O=C(Nc1ccc(S(=O)(=O)c2ccccc2)cc1)c1ccc([N+](=O)[O-])o1`, the EC50 is 1.09 µM.

`O=C(Nc1ccc(S(=O)(=O)N2CCOCC2)cc1)c1ccco1`: the EC50 was > 80 µM (inactive).

As to `O=C(Nc1nc2c(Cl)cc(Cl)cc2s1)c1ccccn1`, the EC50 is 10.6 µM.

With `CC1CN(S(=O)(=O)c2ccc(NC(=O)c3ccco3)cc2)CC(C)O1` (stereo unspecified), the EC50 is > 80 µM (inactive).

Consider `O=C(Nc1ccc(S(=O)(=O)N2CCOCC2)cc1)c1ccc(Br)o1`, for which the EC50 is > 80 µM (inactive).

Consider `O=C(Nc1nc2ccccc2s1)c1ccccn1`, for which the EC50 was > 80 µM (inactive).

For `O=C(Nc1nc2c(F)cccc2s1)c1ccccn1`, the EC50 is 5.83 µM.

Consider `O=C(Nc1nc2ccc(F)cc2s1)c1ccccn1`, for which the EC50 is 12.6 µM.

Turning to `O=C(Nc1ccc(S(=O)(=O)N2CCOCC2)cc1)c1ccccc1`, the EC50 is > 80 µM (inactive).

Turning to `O=C(Nc1nc2c(F)cc(F)cc2s1)c1ccccn1`, the EC50 is 7.22 µM.

On to `Cc1cc(C)c2nc(NC(=O)c3ccccn3)sc2c1`, for which the EC50 is 7.56 µM.

With `O=C(Nc1cccc(S(=O)(=O)N2CCOCC2)c1)c1ccco1`, the EC50 was > 80 µM (inactive).

Consider `Cc1ccc(C(=O)Nc2ccc(S(=O)(=O)N3CCOCC3)cc2)o1`, for which the EC50 is > 80 µM (inactive).

For the origin of these results see PubChem BioAssay AID540312 (Sanford-Burnham Center for Chemical Genomics, 2011).
